SR-BI DiI-HDL act = enhances SR-BI lipid uptake from DiI-HDL; CHO ldlA[mSR-BI] cells, DiI-HDL uptake fluorescence, 3 h; 100 = double the neutral-control signal; activation, % at 12.5 µM; 0.096% of 320,000 active; AID 504775;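 active = mean replicate activation of at least 60% and every replicate at or above 60%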;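 also: 0% = median plate neutral-control signal and 100% = twice that signal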
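Material: SR-BI-overexpressing, LDLR-lacking CHO cells; schedule: compound exposure 3 h, 37 °C; reagent: DiI-labelled HDL at 10 µg/mL final; technique: bottom-read fluorescence, 550/595 nm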
SR-BI HDL uptake = mouse SR-BI HDL lipid transfer inhibition. ldlA[mSR-BI] CHO cells, DiI-HDL uptake fluorescence, 3 h. inhibition, % at 12.5 µM. 0.96% of 320,000 active. AID 488896;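 active = mean replicate inhibition of at least 70% and a set share of replicates each scoring 70 or more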;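 also: 0% = median of neutral control wells and 100% = median of positive control wells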
UBC13 inh = human UBC13 polyubiquitination inhibition. P61088. UBC13 polyubiquitin chain formation, TR-FRET. inhibition, % at 20 µM. 0.47% of 330,000 active; in the data active = inhibition above about 45%, passing the limit was not always enough
Target sequence (P61088 whole entry, looked up): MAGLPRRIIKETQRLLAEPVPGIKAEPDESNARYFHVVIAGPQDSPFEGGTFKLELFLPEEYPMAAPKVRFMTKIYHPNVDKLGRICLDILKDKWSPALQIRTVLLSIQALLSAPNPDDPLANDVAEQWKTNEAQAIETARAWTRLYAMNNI
Neddylation inh = inhibitors of human cullin neddylation | AID 651699 | P61081+Q13564 | 0.58% of 360,000 active | TR-FRET cullin neddylation, biochemical | inhibition, % at 25 µM; in the data active = inhibition above about 36%
Numbers without * were called inactive; i = inactive; . = not tested or not shown. In the library only some 1.9% were active in any assay of this set; here they are far more common.

SMILES	SR-BI DiI-HDL act	SR-BI HDL uptake	UBC13 inh	Neddylation inh
COc1ccccc1C1CC(c2ccc(Br)cc2)=NN1C(=O)c1cccnc1 (stereo not given)	-74	74*	8	-6
OCCCNc1ncnc2c1ncn2[C@H]1CN(C2CCCC2)C[C@@H](CO)O1	.	.	.	1
Cc1cc(=O)oc2cc(OCC(=O)N3CCOCC3)ccc12	-45	45	-10	11
CS(=O)(=O)c1ccccc1-c1nc(-c2ccc(C(F)(F)F)cc2)no1	-29	29	6	1
O=C(N/N=C/c1ccccc1O)c1ccc2c(c1)OCO2	-81	81*	2	5
O=C1[C@@H]2Cc3c([nH]c4ccccc34)C(c3ccccc3)N2C(=O)CN1CCO (stereo not given in full)	-28	28	2	0
NCCCS(=O)(=O)O	24	-24	0	4
O=C(CN1CCN(CC(=O)Nc2ccc(OCc3ccccc3)cc2)CC1)Nc1ccc(F)cc1	451*	-451	8	-1
COc1ccc(C(=O)c2ccc(N3CCOCC3)c([N+](=O)[O-])c2)cc1	-80	80*	-6	-18
COc1ccc2oc(C(=O)OCC(=O)NC3CCCC3)c(C)c2c1	6	-6	11	.
CCOC(=O)/C(O)=C(\C#N)c1nc2ccccc2[nH]1	-11	11	-12	50*
O=C(Nc1ccccc1)Nc1nc(-c2ccc(Cl)cc2)cs1	-38	38	-15	-1
O=C1CCC(=O)c2ccc3c4c(ccc1c24)CC3	-11	11	.	49*
CCC(C)(O)c1[nH]c2ccc(C#N)cc2c1C (stereo not given)	-7	7	-11	-8
O=C(Nc1ccc(F)cc1)C(CCc1ccccc1)N1CCN(Cc2c(F)cccc2Cl)CC1 (stereo not given)	.	.	.	3
Cc1cc(Br)ccc1NC(=O)CN(C)C(=O)c1ccc2ccccc2n1	8	-8	5	-2
O=C(NNC(=O)c1ccccc1O)c1ccc(Cl)c(S(=O)(=O)N2CCCCC2)c1	-103	103*	-1	4
CCN=C1S/C(=C\c2ccc(OCC)c(OC)c2)C(=O)N1CC	-65	65	8	2
CCOn1c(=O)c(-c2ccc(F)cc2)[n+]([O-])c2ccccc21	-4	4	3	3
C#CC1(O)CCC2C3CCc4cc(O)cc(C)c4C3CCC21C (stereo not given)	-28	28	.	12
Cc1c(C(=O)NCc2cccs2)oc2ccc(Br)cc12	-13	13	-8	-157
Cc1cc(C)c2nc(NNC(=O)c3ccc(S(=O)(=O)N4CCCCC4)cc3)sc2c1	-76	76*	-59	22
Cc1ccc(NC(=O)C2CC(=O)N(c3ccccc3Cl)C2)cc1S(=O)(=O)N1CCOCC1 (stereo not given)	-15	15	.	-22
CC(C)=CCCC1(C)C=Cc2c(c(C)cc3c2[nH]c2cc(O)ccc23)O1 (stereo not given)	-107	107*	34	-1
CSc1ncnc2c1ncn2CCCNCCCN1CCCC1=O	.	.	.	14
SMILES	SR-BI DiI-HDL act	SR-BI HDL uptake	UBC13 inh	Neddylation inh
Cc1onc(-c2ccccc2)c1C(=O)NC(=S)NNC(=O)c1ccccc1O	-117	117*	-19	-2
COc1ccccc1NC(=O)NNC(=O)c1cc2ccccc2cc1O	-94	94*	16	24
CC(=O)c1cccc(N=Nc2c(-c3ccccc3)[nH]n(-c3ccccc3)c2=O)c1	-100	100*	-29	-10
CCc1ccc(/C=N/NC(=O)c2cc(C3CC3)nc3ccc(Br)cc23)s1	-87	87*	-13	27
CCN1CCN(S(=O)(=O)c2ccc(C(=O)Nc3sc4c(c3C(N)=O)CCN(CC)C4)cc2)CC1	4	-4	-20	-11
CCc1ccc(C(=O)COC(=O)c2cc([N+](=O)[O-])ccc2N2CCOCC2)cc1	-81	81*	-4	-24
O=C1NN(c2ccccc2)C(=O)/C1=C/c1ccc(-c2ccc(Cl)c(C(=O)O)c2)o1	11	-11	.	3
Cc1ccc(-c2cc(C(F)F)nc(NCC3CCCO3)n2)cc1 (stereo not given)	223*	-224	14	29
O=C1Nc2ccccc2/C1=N\N=C\C1=C(N2CCOCC2)C(=C\c2ccccc2)/CC1	-128	128*	-112	-14
O=C(Nc1ccccc1)c1ccccc1OCc1ccc(F)cc1	-74	74*	-4	18
O=C1CCC/C(=N/Nc2ccc(Cl)cc2)C1	-80	80*	-6	-11
COCCCNC(=S)Nc1cc2oc3ccccc3c2cc1OC	-88	88*	13	-10
Cc1nn(-c2ccccc2)c(N2CCCCC2)c1/C=N/NC(=O)c1ccncc1	-87	87*	-5	-4
O=C(Nc1ccc(-c2csc(Nc3cccc(C(F)(F)F)c3)n2)cc1)c1cc([N+](=O)[O-])cc(C(F)(F)F)c1	-92	92*	-34	-22
CCOc1ccccc1/C=C/c1onc(C)c1S(=O)(=O)N1CCC(C(=O)N(CC)CC)CC1	-71	71*	-2	4
CC1CN(C(=O)COC(=O)[C@@H](NC(=O)c2ccccc2Cl)C(C)C)CC(C)O1 (stereo not given in full)	-2	2	5	14
COc1cccc(/C=N/NC(=O)c2ccc(N(C)S(=O)(=O)c3ccccc3)cc2)c1OC	-83	83*	-1	0
O=C(NNC(=O)C1CCN(S(=O)(=O)c2ccccc2C(F)(F)F)CC1)c1ccccc1O	-100	100*	7	.
CCc1noc(C)c1C(=O)N(CC)CC(=O)NCc1ccc(Cl)cc1	6	-6	7	13
Cc1ccc(C(=O)OCC(=O)NC(C)c2ccccc2)cc1C (stereo not given)	-3	3	8	1
O=C(c1cccs1)N1CCN(C(=O)c2cccs2)C1=S	22	-22	.	-48
Cn1c(=O)c2nc(NCc3ccccc3)sc2n(C)c1=O	.	.	.	-5
C/C(=N\Nc1ncc(Br)cn1)c1cccc([N+](=O)[O-])c1	12	-12	-6	-14
CC1CCN(CCCNC(=O)C2CCC(CNS(=O)(=O)c3ccccc3)CC2)CC1 (stereo not given)	22	-22	4	-1
O=C(O)c1cn(-c2ccc(F)cc2)c2cc(N3CCNCC3)c(F)cc2c1=O	-5	5	.	.
SMILES	SR-BI DiI-HDL act	SR-BI HDL uptake	UBC13 inh	Neddylation inh
CC1=C/C(=N\OS(=O)(=O)c2ccccc2)C(C)=CC1=O	-79	79*	-6	22
CCOc1ccc(-c2c(C(=O)N/N=C/c3ccc(C)o3)nnn2-c2nonc2N)cc1	-76	76*	-19	34
COc1ccc(NC(=O)c2ccc3[nH]c(C)c(C)c3c2)c(OC)c1	-109	109*	6	10
COc1ccc(/C=C/C(=O)Oc2cccc(/C=N/NC(=O)c3cccc(F)c3)c2)cc1	-73	73*	-4	16
Nc1nc(-c2ccccc2)c(N=Nc2cccc3ccccc23)s1	-134	134*	-81	-46
COc1ccc(Br)cc1/C=N/NC(=O)c1ccc(COc2ccc3c(c2)CCC3)o1	-54	54	-11	30
c1ccc(Nc2ccccc2)cc1	17	-17	4	14

Bioassay records deposited in PubChem by several laboratories.
